Most compounds without a hit are left out; they make up all but 2.2% or so of the library.
GalR3 antagonist – GalR3 antagonists in HEK293 cells, primary screen, cell-based, fluorescence readout. AID 651719, 2012. actives 0.44% (n = 360,000). inhibition, % at 3 µM. HEK293 GalR3-CNG cAMP membrane potential fluorescence; galR3 body fused to GalR1 C-terminus;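 active means inhibition above the screen-wide average plus 3 SD, cut at about 13% in these data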;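 further: forskolin and galanin both at EC90 stimulate the cells; cAMP rise reported by CNG channel membrane potential dye signal; 0% = forskolin plus galanin with DMSO and 100% = forskolin alone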
Target sequence (O60755 1-299 limits assumed): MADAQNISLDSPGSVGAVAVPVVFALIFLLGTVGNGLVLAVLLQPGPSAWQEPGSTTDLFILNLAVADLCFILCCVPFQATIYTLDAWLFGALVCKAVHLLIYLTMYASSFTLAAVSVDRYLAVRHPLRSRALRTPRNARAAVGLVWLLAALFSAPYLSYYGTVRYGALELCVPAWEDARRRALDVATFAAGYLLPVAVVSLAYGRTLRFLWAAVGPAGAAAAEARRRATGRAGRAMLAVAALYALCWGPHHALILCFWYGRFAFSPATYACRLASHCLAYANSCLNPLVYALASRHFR
GAA850 FXN act – FXN promoter activators, primary screen, cell-based, luciferase luminescence, HEK293 lucGAA850; HEK293 lucGAA850 FXN promoter luciferase reporter, 24 h; percent of 10 µM SAHA response; activation, % at 6 µM; actives 0.56% (n = 360,000);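 active means activation above the average of all compounds screened plus 3 SD, cutoff fixed separately per campaign, cut at about 7.5% in these data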;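 further: 0% = DMSO wells and 100% = 10 µM SAHA wells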
NR2E3 ag-1 – NR2E3 agonists in two-hybrid cells, primary screen, cell-based, luminescence, CHO-S, Gal4-NCOR/VP16-NR2E3; AID 602229, 2012; actives 0.35% (n = 360,000); inhibition of corepressor binding, % at 3.98 µM; luciferase; Photoreceptor-specific nuclear receptor (Homo sapiens), Q9Y5X4;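 active means inhibition above the mean of all tested compounds plus 3 SD, cut at about 70% in these data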;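 further: 0% = DMSO with NR2E3 transfected cells and 100% = cells lacking NR2E3 construct; higher means lower luciferase signal from less NR2E3 corepressor binding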
Target sequence (Q9Y5X4 whole entry, looked up, the tested form may be a part): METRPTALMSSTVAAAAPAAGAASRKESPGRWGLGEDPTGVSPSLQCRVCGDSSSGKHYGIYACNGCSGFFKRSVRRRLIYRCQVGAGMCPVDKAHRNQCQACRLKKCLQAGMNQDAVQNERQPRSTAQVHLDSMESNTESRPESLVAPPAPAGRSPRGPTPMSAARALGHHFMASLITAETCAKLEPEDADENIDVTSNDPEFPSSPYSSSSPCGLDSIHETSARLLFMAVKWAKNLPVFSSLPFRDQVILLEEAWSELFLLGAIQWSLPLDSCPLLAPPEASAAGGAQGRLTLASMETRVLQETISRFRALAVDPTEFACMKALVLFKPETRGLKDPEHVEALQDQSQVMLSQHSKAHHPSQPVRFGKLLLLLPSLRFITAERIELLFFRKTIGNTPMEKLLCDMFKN
NR2E3 ag-2 – inhibitors of NR2E3-RetCOR corepressor binding, primary screen, NR2E3 agonist project, biochemical, TR-FRET, GST-NR2E3, biotin-RetCOR | inhibition of corepressor binding, % at 4.78 µM | Photoreceptor-specific nuclear receptor (Homo sapiens), Q9Y5X4 | AID 2300, 2010 | actives 0.12% (n = 320,000) | 1536-well;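 active means percent inhibition above the cutoff of mean plus 3 SD of all tested compounds, set per screening campaign, cut at about 20% in these data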;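 further: 0% = DMSO wells and 100% = biotin wells as full block of FRET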
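Material: NR2E3–RetCOR corepressor complex / Amount: 1.35 nM GST-NR2E3 / Medium: Tris pH 7.5 / Compound: single nominal compound dose of 4.8 µM / Incubation: 5 h at 4 °C / Technique: TR-FRET, Eu(K)-anti-GST donor, streptavidin-D2 acceptor, ex 340, em 617/671 nm / Read-out basis: percent loss of FRET ratio relative to control wells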
HIV Env fusion – inhibitors of HIV-1 Env-driven cell-cell fusion, primary screen, HeLa-JRFL effector, CEM21 target cells, luciferase. inhibition, % at 12.3 µM. actives 1.1% (n = 360,000). AID 651610, 2012;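 active means mean replicate inhibition score of at least 50 and every replicate individually at or above 50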;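 further: 0% = plate neutral controls and 100% = maraviroc near 300 nM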
V-ATPase pHluor – regulators of yeast V-ATPase proton pumping, primary screen, pHLuorin cytosolic pH fluorescence; S. cerevisiae; response, % at 10 µM; actives 0.37% (n = 350,000); in the data active means response mostly above about 7.3%, no sharp cut-off; inactive means mostly below about 5.4%; further: actives read high
NR2E3 ag confirm – NR2E3 agonist confirmation in cells, cell-based, luminescence, CHO-S two-hybrid; shares compounds with NR2E3 ag-1; CHO-S mammalian two-hybrid NR2E3-NCOR, luciferase luminescence; inhibition, % at 3.98 µM; actives 51% (n = 2,300);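 active means average inhibition above a cutoff equal to the mean inhibition of all tested compounds plus one SD, cut at about 70% in these data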;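 further: 0% = DMSO in NR2E3 cells and 100% = DMSO in cells lacking NR2E3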
VP16 counter – GAL4-VP16 reporter modulators, confirmation, counter-screen for NR2E3 agonist project, cell-based, luminescence, CHO-S, high throughput | shares compounds with NR2E3 ag-1 | CHO-S GAL4-VP16 luciferase reporter | inhibition, % at 3.98 µM | actives 29% (n = 2,300) | AID 624379, 2012;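 active means mean inhibition above a cutoff equal to the average over all tested compounds plus one standard deviation, cut at about 70% in these data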;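 further: luciferase from a UAS reporter driven by GAL4-VP16 transactivation; 0% = DMSO with VP16-transfected cells and 100% = DMSO with cells lacking VP16; higher means less reporter light so more repression of VP16 activity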
* hit, by the source's call; i = inactive; nt = no result shown; [ ] = remark or other dose.

SMILES | GalR3 antagonist | GAA850 FXN act | NR2E3 ag-1 | NR2E3 ag-2 | HIV Env fusion | V-ATPase pHluor | NR2E3 ag confirm | VP16 counter
O=C(Nc1cccc(Cl)c1)c1cc(N=Nc2ccc([N+](=O)[O-])cc2Cl)ccc1O | -9 | 1 | 71* | 2 | 15 | -4 | 100* | 92*
Cc1ccc(-n2nc3c(=O)n(C(C)C(=O)NCCC4=CCCCC4)nc(C)c3c2C)cc1 (stereo not given) | 3 | -4 | 51 | -2 | 38 | 2 | 12 | 41
Cc1cnc(NC(=O)Cc2ccc(Br)cc2)s1 | -9 | 3 | 60 | -1 | -8 | -2 | 91* | 5
Cc1ccc(CNS(=O)(=O)c2ccc(-c3cnc(C4CC4)o3)cc2)cc1 | 0 | -1 | 70* | 1 | 2 | 5 | 55 | 35
COc1ccccc1-c1nnc(Nc2nc3c(OC)cccc3s2)o1 | -5 | -11 | 74* | 18 | -71 | -5 | 22 | -35
CC(C)(C)n1nnnc1C(c1cccs1)N(Cc1ccccc1)Cc1ccco1 (stereo not given) | -7 | 6 | -7 | 4 | nt | 3 | nt | nt
CCCC(=O)Nc1ccc2c(c1)OC[C@@H](C)N(CCC)C[C@@H](C)[C@@H](OC)CN(C)C2=O | nt | nt | nt | nt | -5[16.7 µM] | nt | nt | nt
N#CC(c1cccc(C(F)(F)F)c1)(c1ncc(C(F)(F)F)cc1Cl)N1CCOCC1 (stereo not given) | -8 | -1 | -19 | 3 | nt | 1 | nt | nt
Cc1cc(C(=O)NNc2ccccc2F)no1 | -5 | 2 | 50 | -4 | 3 | 0 | 48 | 0
C[C@H](O)C#Cc1ccc2c(c1)O[C@@H](CN(C)C(=O)c1ccccc1)[C@H](C)CN([C@H](C)CO)S2(=O)=O | nt | nt | nt | nt | -15[16.7 µM] | nt | nt | nt
C[C@@H]1CNC(=O)c2c(C(=O)NC3CCN(C(=O)OC(C)(C)C)CC3)ncn21 | -4 | nt | 11 | nt | -4 | nt | nt | nt
CC(C)C[C@@H](CN1CCC[C@@H]1CN1C(=S)NC[C@@H]1Cc1ccc(O)cc1)N1C[C@H](Cc2ccc(O)cc2)N(CC2CCCCCC2)C1=S | 1 | nt | 24 | nt | 32 | nt | nt | nt
CC(=O)N(C)C[C@H]1Oc2ncc(C#Cc3ccccn3)cc2C(=O)N([C@@H](C)CO)C[C@H]1C | nt | nt | nt | nt | -25[16.7 µM] | nt | nt | nt
C[C@@H]1CN([C@H](C)CO)C(=O)Cc2cc(NC(=O)Nc3ccccc3)ccc2O[C@H]1CN(C)C(=O)Nc1ccc(C(F)(F)F)cc1 | nt | nt | nt | nt | -16[16.7 µM] | nt | nt | nt
Nc1nc(N)nc(-c2cc(O)ccc2O)n1 | -1 | -7 | 76* | -1 | 53 | 1 | 85* | 56
COc1ccc(C#Cc2cnc3c(c2)C(=O)N([C@H](C)CO)C[C@H](C)[C@H](CN(C)S(=O)(=O)c2cccc(F)c2)O3)cc1OC | nt | nt | nt | nt | -5[16.7 µM] | nt | nt | nt
Cc1ccc(CNC(=O)c2ccc(N3CCC4(CC3)CC(c3cccc(Br)c3)=NO4)c([N+](=O)[O-])c2)cc1 | -2 | 1 | 8 | 3 | nt | -3 | nt | nt
CC(C)CNC(=O)C1(N2C(=O)c3ccccc3C2=O)CCCC1 | nt | 1 | 51 | nt | nt | 3 | -11 | 2
CCN(CC)c1ccc(/C=c2\sc3nc4ccccc4n3c2=O)c(O)c1 | -5 | -2 | 58 | nt | 17 | 0 | 79* | 60
Cc1cccc(CCNS(=O)(=O)c2ccc3c(c2)NC(=O)C(C)S3)c1 (stereo not given) | -7 | 1 | 52 | 3 | 5 | -1 | 33 | 49
O=C(C[C@@H]1C=C[C@@H](NC(=O)C2CC2)[C@@H](CO)O1)NCCCN1CCOCC1 | nt | nt | nt | nt | -9[16.7 µM] | nt | nt | nt
Cc1nc2c(-c3ccc(Cl)cc3)c(C)[nH]n2c(=O)c1Cc1ccccc1 | -5 | -5 | 88* | 1 | 57* | -2 | 99* | 57
Nc1nc(-c2ccccc2)nn1C(=O)Cc1ccccc1 | -4 | -1 | 82* | 3 | nt | -2 | 1 | -3
Cc1ccc(S(=O)(=O)N2CCCCC2)cc1NCC(=O)Nc1ccc(Br)cc1F | -2 | -3 | 54 | nt | 42 | -1 | 81* | 72*
COc1ccc(Cn2nc(C(=O)O)c3ccccc3c2=O)cc1F | 0 | 4 | -13 | 5 | 16 | 5 | nt | nt
SMILES | GalR3 antagonist | GAA850 FXN act | NR2E3 ag-1 | NR2E3 ag-2 | HIV Env fusion | V-ATPase pHluor | NR2E3 ag confirm | VP16 counter
O=C(NCCC1=CCCCC1)c1ccc(Cl)c(S(=O)(=O)N2CCOCC2)c1 | -3 | -1 | 10 | 0 | 43 | -2 | nt | nt
COc1ccc(C(=O)Nc2nc3ccccc3s2)c(OC)c1 | -13 | -14 | 97* | 1 | 79* | 0 | 89* | 86*
Cc1noc(C)c1NC(=O)Nc1ccc2c(c1)C(=O)N([C@@H](C)CO)C[C@H](C)[C@@H](CN(C)S(C)(=O)=O)OCCCC[C@H](C)O2 | nt | nt | nt | nt | 5[16.7 µM] | nt | nt | nt
COc1cccc(NC(=O)C2(C)CCN2C(=O)Cc2ccc(-c3ccccc3)cc2)c1 (stereo not given) | -5 | -3 | 33 | nt | 17 | nt | nt | nt
c1ccc(C(Cc2nc(-c3ccncc3)no2)c2ccccc2)cc1 | 10 | -4 | 64 | -2 | 34 | 0 | 75* | 56
COc1cccc(CNCc2cc(OC)cc(OC)c2)c1 | 0 | 2 | -16 | 1 | 4 | 4 | nt | nt
CC1C(=O)N(Cc2cn(CC3CCCCC3)nn2)CCS(=O)(=O)N1Cc1ccc(-c2ccc(Cl)c(Cl)c2)cc1 (stereo not given) | -6 | 0 | 5 | nt | -12 | 0 | nt | nt
CNC(=O)C[C@@H]1CC[C@@H]2[C@@H](COc3ccc(NS(=O)(=O)c4ccc(F)cc4)cc3C(=O)N2C)O1 | nt | nt | nt | nt | -7[16.7 µM] | nt | nt | nt
Cc1ccc(S(=O)(=O)Nc2nc3ccccc3nc2NCc2ccco2)cc1C | -5 | 3 | 49 | 0 | nt | 1 | 22 | 21
O=C(Nc1ccc2c(c1)OCCO2)C(c1ccnc2ccccc12)N1CCN(c2ccc(C(F)(F)F)cn2)CC1 (stereo not given) | 0 | nt | 58 | nt | 3 | nt | 29 | 2
C=CCN1C(=O)S/C(=C/c2ccc(Sc3nc4ccccc4[nH]3)o2)C1=O | -5 | 3 | 50 | -2 | 20 | -1 | 81* | 69
